From ChEMBL document CHEMBL1152619, “Synthesis and structure-activity relationships of dehydroaltenusin derivatives as selective DNA polymerase alpha inhibitors” (Bioorg Med Chem, 2009) come the findings set out here.

Calls of active or inactive are those of the source. The rule behind the calls is not given here. Some results are limits rather than exact numbers.

For orientation: IC50 means the concentration needed to halve the response being measured.

Test [1] is described as follows: Inhibition of calf thymus DNA polymerase alpha by [3H]dTTP incorporation assay. Also noted: species or system Bos taurus. In outline: (§1)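 Enzymes: pol α immunoaffinity-purified from calf thymus; pol β purified from a recombinant rat pol β expression plasmid. Template-primer was poly(dA)/oligo(dT)12–18 (A/T = 2/1) with [³H]-dTTP as substrate. Inhibitor–enzyme premix was added to standard reaction mixture and incubated for 60 min at 37 °C. Remaining activity was expressed relative to the no-inhibitor control (100%).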

Test [2] in a line: Selectivity index, ratio of IC50 for rat DNA polymerase beta to IC50 for calf thymus DNA polymerase alpha.
The next test deals with DNA polymerase beta (Rattus norvegicus, UniProt P06766). The test can be described thus: Inhibition of rat DNA polymerase beta by [3H]dTTP incorporation assay. Summed up:
as §1

The target of test [3] is Myosin light chain kinase, smooth muscle (Homo sapiens, UniProt Q15746). The test can be described thus: Inhibition of MLCK.
Sequence of Myosin light chain kinase, smooth muscle (Q15746 whole entry): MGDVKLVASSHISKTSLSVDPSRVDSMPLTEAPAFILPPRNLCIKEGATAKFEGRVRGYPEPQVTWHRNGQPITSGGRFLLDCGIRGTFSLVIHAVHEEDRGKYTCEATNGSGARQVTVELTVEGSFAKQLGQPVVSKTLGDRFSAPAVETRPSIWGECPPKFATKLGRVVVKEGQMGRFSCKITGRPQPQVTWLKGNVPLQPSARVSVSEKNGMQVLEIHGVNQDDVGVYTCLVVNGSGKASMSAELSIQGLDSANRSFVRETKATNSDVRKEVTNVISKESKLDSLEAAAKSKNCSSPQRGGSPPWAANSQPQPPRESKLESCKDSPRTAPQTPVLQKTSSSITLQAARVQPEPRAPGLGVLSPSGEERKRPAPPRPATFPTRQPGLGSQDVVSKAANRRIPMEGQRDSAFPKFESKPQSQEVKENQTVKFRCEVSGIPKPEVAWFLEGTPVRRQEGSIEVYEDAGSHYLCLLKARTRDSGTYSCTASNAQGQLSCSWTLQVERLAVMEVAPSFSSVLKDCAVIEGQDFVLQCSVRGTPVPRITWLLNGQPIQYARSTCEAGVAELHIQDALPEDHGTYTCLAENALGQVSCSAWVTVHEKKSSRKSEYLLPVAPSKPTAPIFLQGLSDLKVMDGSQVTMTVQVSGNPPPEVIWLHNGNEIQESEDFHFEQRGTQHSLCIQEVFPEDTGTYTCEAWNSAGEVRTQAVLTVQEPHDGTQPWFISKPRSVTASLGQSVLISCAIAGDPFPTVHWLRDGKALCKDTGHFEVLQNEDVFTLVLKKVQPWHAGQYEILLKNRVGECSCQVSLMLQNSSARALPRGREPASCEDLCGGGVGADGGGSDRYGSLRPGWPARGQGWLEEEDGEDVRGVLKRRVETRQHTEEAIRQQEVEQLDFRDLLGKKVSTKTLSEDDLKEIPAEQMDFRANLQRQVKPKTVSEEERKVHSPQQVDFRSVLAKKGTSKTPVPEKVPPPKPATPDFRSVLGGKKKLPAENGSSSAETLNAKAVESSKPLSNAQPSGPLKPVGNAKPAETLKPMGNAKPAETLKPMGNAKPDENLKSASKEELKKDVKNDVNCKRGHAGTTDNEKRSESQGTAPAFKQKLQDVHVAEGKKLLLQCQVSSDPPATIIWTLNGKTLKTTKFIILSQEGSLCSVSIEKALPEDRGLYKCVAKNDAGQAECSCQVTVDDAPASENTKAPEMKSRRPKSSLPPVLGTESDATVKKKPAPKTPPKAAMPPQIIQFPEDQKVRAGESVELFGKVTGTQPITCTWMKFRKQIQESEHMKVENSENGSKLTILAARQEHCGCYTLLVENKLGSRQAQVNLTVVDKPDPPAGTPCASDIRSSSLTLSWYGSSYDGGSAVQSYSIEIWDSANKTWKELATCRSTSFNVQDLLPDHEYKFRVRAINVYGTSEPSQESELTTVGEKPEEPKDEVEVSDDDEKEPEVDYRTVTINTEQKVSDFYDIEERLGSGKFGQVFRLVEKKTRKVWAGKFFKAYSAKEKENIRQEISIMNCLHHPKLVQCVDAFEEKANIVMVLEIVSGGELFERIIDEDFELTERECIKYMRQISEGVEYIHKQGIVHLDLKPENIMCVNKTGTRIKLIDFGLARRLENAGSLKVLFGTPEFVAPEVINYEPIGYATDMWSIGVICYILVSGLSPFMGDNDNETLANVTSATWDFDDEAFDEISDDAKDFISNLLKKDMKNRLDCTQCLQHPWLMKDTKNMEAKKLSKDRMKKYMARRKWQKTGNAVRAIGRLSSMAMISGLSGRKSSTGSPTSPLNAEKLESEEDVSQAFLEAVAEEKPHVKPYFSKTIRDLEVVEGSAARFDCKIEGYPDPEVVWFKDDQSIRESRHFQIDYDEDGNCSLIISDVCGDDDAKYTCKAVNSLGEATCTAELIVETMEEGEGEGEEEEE
The species named for the next test is Bos taurus. The test can be described thus: Inhibition of calf thymus DNA polymerase alpha assessed as complete inhibition of enzyme activity at 4 uM by [3H]dTTP incorporation assay.

For `CCCOc1cc(O)c2c(c1)C1=CC(=O)C(O)=CC1(C)OC2=O` (stereo not given), the IC50 entry in test [1] was “Dose-dependent effect”; in test [1] (read-out: IC50), 0.18 µM; against DNA polymerase beta it was 35 µM. Further, in test [2], the Ratio IC50 came to 194.
`COc1cc(O)c2c(c1)C1=CC(=O)C=CC1(C)OC2=O` (stereo not given): in test [1] (read-out: IC50), the IC50 was above 200 µM.
Regarding `CCCCCCOc1cc(O)c2c(c1)C1=CC(=O)C(O)=CC1(C)OC2=O` (stereo not given), the figures for the IC50 result (in test [1]; in test [1] (read-out: IC50); on DNA polymerase beta) were “Dose-dependent effect”, 0.09 µM and 24 µM, respectively. For the same compound, the Ratio IC50 in test [2] was determined as 267.
The matching figures for `CC12C=C(O)C(=O)C=C1c1cc(O)cc(O)c1C(=O)O2` (stereo not given) [DESMETHYLDEHYDROALTENUSIN]: “Dose-dependent effect”, 0.89 µM, 126 µM and 142.
For the compound `COc1cc(O)c2c(c1)C1=CC(=O)C(O)=CC1(C)OC2=O` (stereo not given) [DEHYDROALTENUSIN], the IC50 in test [3] is 0.69 µM; in test [1], “Dose-dependent effect”; in test [1] (read-out: IC50), 0.68 µM; at DNA polymerase beta, 64 µM. Also, in the test listed under Bos taurus, the outcome was Active. Moreover, the Ratio IC50 in test [2] was found to be 94.1.
Regarding `CC12C=CC(=O)C=C1c1cccc(O)c1C(=O)O2` (stereo not given), the IC50 in test [1] (read-out: IC50) is above 200 µM.
Still for that read-out and setting: to `COc1cc(O)c2c(=O)oc3cc(OCc4ccccc4)c(OCc4ccccc4)cc3c2c1` belongs above 200 µM.
As to `CC12C=C(O)C(=O)C=C1c1cccc(O)c1C(=O)O2` (stereo not given), the figures for the half-maximal inhibitory concentration (IC50) entry (in test [1]; in test [1] (read-out: IC50); against DNA polymerase beta) were “Dose-dependent effect”, 0.24 µM and 89 µM, respectively. The Ratio IC50 in test [2] was 371.
The matching figures for `CCCCCCCCCCCCOc1cc(O)c2c(c1)C1=CC(=O)C(O)=CC1(C)OC2=O` (stereo not given): “Dose-dependent effect”, 0.06 µM, 11 µM and 183.
Take `COc1cc(O)c2c(=O)oc3cc(O)c(O)cc3c2c1`: in test [1] (read-out: IC50), the IC50 is above 200 µM.
